Arrestin-AP2 inh: blocks beta-arrestin peptide binding to AP2 adaptin. FITC-arrestin peptide / GST-AP2 beads, flow cytometry; AP2 beta2 appendage carries R879A mutation. AID 504490. inhibition, % at 10 µM. 340,000 tested, 0.31% active;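 active = inhibition above a set limit, near 3 SD of compounds lacking own fluorescence, cut at about 54% in these data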;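 note: plate controls were DMSO wells for no effect and 5 µM unlabelled arrestin peptide for full effect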
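test system = AP2 appendage R879A on GSH beads | buffer or medium = PBS plus Tween 20 (0.05%) and BSA (0.1%) | incubation = 12 min plus 1 h, RT | detection = bead flow cytometry, FITC channel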
MEKK2 WT-MEK5: raises or lowers MEK5 binding to wildtype human MEKK2 PB1 domain | Q9Y2U5 | bead flow cytometry, Alexa488-MEK5 binding to MEKK2 WT; actives lie on both sides | binding response (% of control), % at 10 µM | 290,000 tested, 1.1% active | AID 1531; in the data active = binding response below about 67% or above about 130%
MEKK3 PB1 HTS: modulators (inhibitors or enhancers) of MEK5 binding to human MEKK3 PB1 domain | Q99759 | bead-based flow cytometry, Alexa488-MEK5 binding to MEKK3; actives lie on both sides; 0 = blocked by unlabeled MEK5, 100 = vehicle | binding response (% of control), % at 10 µM | 290,000 tested, 1.4% active;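 active = binding response more than 3 SD above or below the average of its plate-row segment, actives on both sides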;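 note: Alexa488 bead fluorescence after subtracting the streptavidin-only scavenger bead signal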
Target sequence (Q99759 whole entry, looked up, the tested form may be a part): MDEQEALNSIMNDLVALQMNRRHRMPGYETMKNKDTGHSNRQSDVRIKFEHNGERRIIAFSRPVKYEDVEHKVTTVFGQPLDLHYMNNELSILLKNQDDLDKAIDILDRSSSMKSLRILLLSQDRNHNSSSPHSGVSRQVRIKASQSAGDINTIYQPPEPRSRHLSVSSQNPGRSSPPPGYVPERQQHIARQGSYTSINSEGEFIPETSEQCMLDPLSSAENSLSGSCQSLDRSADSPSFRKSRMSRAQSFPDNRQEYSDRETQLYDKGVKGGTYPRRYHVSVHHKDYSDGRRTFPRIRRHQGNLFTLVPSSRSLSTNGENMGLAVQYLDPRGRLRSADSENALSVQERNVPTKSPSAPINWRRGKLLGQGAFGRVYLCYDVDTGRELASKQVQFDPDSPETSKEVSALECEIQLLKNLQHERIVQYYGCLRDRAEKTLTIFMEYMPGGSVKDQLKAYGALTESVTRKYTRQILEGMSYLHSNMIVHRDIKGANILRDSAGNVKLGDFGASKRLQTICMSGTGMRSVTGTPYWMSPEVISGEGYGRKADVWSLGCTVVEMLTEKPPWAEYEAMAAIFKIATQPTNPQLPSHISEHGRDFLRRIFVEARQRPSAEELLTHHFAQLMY
MEKK2mut PB1 HTS: signal of MEK5 binding to mutant human MEKK2 PB1 domain | bead flow cytometry, Alexa488-MEK5 binding to MEKK2 mutant | percent response, % at 10 µM | 290,000 tested, 0.35% active | AID 1530; in the data active = percent response above about 24%, passing the limit was not always enough
MEKK2wt confirm: raises or lowers MEK5 binding to wildtype human MEKK2, retest; shares compounds with MEKK3 PB1 HTS; bead flow cytometry, Alexa488-MEK5 binding to MEKK2 WT; actives lie on both sides; binding response (% of control), % at 10 µM; 5,900 tested, 2.4% active; AID 1892; in the data active = binding response below about 16% or above about 210%; inactive = in between
MEKK2mut-MEK5: signal of MEK5 binding to mutant human MEKK2, retest; percent response, % at 10 µM; shares compounds with MEKK3 PB1 HTS; 5,900 tested, 2% active; bead flow cytometry, Alexa488-MEK5 binding to MEKK2 mutant; AID 1893; in the data active = percent response mostly above about 71%, no sharp cut-off; inactive = mostly below about 38%;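 note: higher means compound restores mutant binding toward wildtype level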
MEKK3 confirm: confirmation of inhibitors of MEK5 binding to human MEKK3 | shares compounds with MEKK3 PB1 HTS | bead flow cytometry, Alexa488-MEK5 binding to MEKK3; hits give low values | binding response (% of control), % at 10 µM | 5,900 tested, 1.8% active | AID 1894;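 active = binding response below 72% of control, or above a set upper limit, though filed actives all read lower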;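 note: 100% = DMSO only wells and 0% = binding blocked by excess unlabeled MEK5; lower values mean stronger disruption of MEK5 binding to MEKK3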
The depositor's hits bear a star; . = not tested or not shown; [ ] = remark or other dose. In the library only some 2.3% were active in any assay of this set; here they are far more common.

SMILES	Arrestin-AP2 inh	MEKK2 WT-MEK5	MEKK3 PB1 HTS	MEKK2mut PB1 HTS	MEKK2wt confirm	MEKK2mut-MEK5	MEKK3 confirm
CS(=O)(=O)Nc1ccc(C2=NN(S(C)(=O)=O)C(c3ccc4c(c3)OCO4)C2)cc1 (stereo not given)	3.6	.	6.0*[inhibitor]	.	70.0	-7.0	72.0
CCOC(=O)C1=C(N)OC2=C(C(=O)CC(C)(C)C2)C1c1ccc(C)s1 (stereo not given)	-9.8	105.0	110.0	0.0	.	.	.
CC(=O)c1cc2c(cc1N/C(=N/S(=O)(=O)c1ccccc1)c1ccc(Cl)cc1)OCO2	8.8	102.0	129.0*	0.0	96.0	-4.0	100.0
O=C(NCCOC(=O)C1COc2ccccc2O1)C1COc2ccccc2O1 (stereo not given)	-1.2	99.0	101.0	-2.0	.	.	.
C=CCn1c(=O)/c(=C2/Sc3ccccc3N2CC)s/c1=C1/C(=O)NN=C1C	.	57.0*[inhibitor]	76.0	-10.0	104.0	1.0	104.0
COCCn1c(=O)[nH]c2cc(C(=O)NCCc3ccc(S(N)(=O)=O)cc3)ccc2c1=O	-14.7	118.0	135.0*	4.0	100.0	-5.0	103.0
COc1ccc(/C=C2\SC(=O)N(CCC(=O)Nc3ccccc3)C2=O)cc1OC	-0.3	90.0	89.0	-2.0	.	.	.
COc1cc(CNCc2ccccc2)cc(Cl)c1OC	46.2	99.0	100.0	0.0	.	.	.
O=C(C1CCN(C2CCN(CC3CC=CCC3)CC2)CC1)N1CCOCC1 (stereo not given)	-3.6	95.0	106.0	-7.0	.	.	.
COc1ccc(N(CC(=O)NCc2cccs2)S(=O)(=O)c2cccc(C)c2)cc1	-8.2	.	.	.	.	.	.
Cc1ccc(-n2ncc3c2CC(C)(C)CC3NC(=O)c2c(C)noc2C)cc1 (stereo not given)	17.4	100.0	100.0	-3.0	.	.	.
COC(=O)c1cc(Br)cn1S(=O)(=O)c1ccccc1	37.9	107.0	106.0	8.0	.	.	.
COc1nc2c(c(-c3cc(Br)cs3)c1C#N)Cc1ccccc1-2	14.9	127.0	133.0*	25.0	98.0	-4.0	102.0
O=C(Cc1ncc(C(F)(F)F)cc1Cl)NCc1ccco1	-7.0	93.0	97.0	-46.0	.	.	.
COc1ccc(OC)c(S(=O)(=O)n2nc(C)cc2C)c1	1.0	125.0	135.0*	7.0	95.0	-1.0	101.0
O=[N+]([O-])c1cc(Cc2ccccc2)cc(C=Nc2ccc(N3CCOCC3)cc2)c1O	18.6	97.0	146.0*	0.0	89.0	-5.0	96.0
CN1CCc2c(sc3c2C(=O)NC(c2cn(Cc4ccccc4)c4ccccc24)N3)C1 (stereo not given)	31.7	182.0*	92.0	66.0*	240.0*	107.0*	109.0
CCOC(=O)c1c(NC(=O)Cn2cnc([N+](=O)[O-])n2)sc2c1CCCC2	-2.1	103.0	130.0*	4.0	99.0	3.0	103.0
O=C(Nc1ccc(COc2ccccc2)cc1)Oc1ccccc1N1CCOCC1	-1.8	98.0	100.0	4.0	.	.	.
O=C(NCCCC1CCCC1)C1CCC(=O)N(Cc2cccc(F)c2)C1 (stereo not given)	47.5	112.0	112.0	7.0	.	.	.
CCN(CC)S(=O)(=O)c1ccc(C)c(NC(=O)Cn2cnc3cc([N+](=O)[O-])ccc3c2=O)c1	-21.1	70.0	69.0*[inhibitor]	-15.0	96.0	-2.0	96.0
COc1cc(C(=O)NC(=S)Nc2ccc3[nH]c(=O)[nH]c3c2)cc(OC)c1OC	1.5	106.0	102.0	0.0	.	.	.
O=C(CCNC(=O)c1ccc(Br)cc1)Nc1ccc(S(=O)(=O)Nc2ncccn2)cc1	-6.7	.	.	.	.	.	.
Cc1ccc2c(c1)-c1nc3ccccc3cc1C2=NC1CCCCC1	.	105.0	103.0	8.0	.	.	.
CCCNC(=O)c1ccc2nc(-c3ccccc3)c(-c3ccccc3)nc2c1	-1.4	104.0	106.0	8.0	.	.	.
SMILES	Arrestin-AP2 inh	MEKK2 WT-MEK5	MEKK3 PB1 HTS	MEKK2mut PB1 HTS	MEKK2wt confirm	MEKK2mut-MEK5	MEKK3 confirm
COc1cc(C)nc(-c2csc(C)n2)n1	13.0	88.0	93.0	-17.0	.	.	.
COc1cc(/C=N/N2CCN(C3c4ccccc4-c4ccccc43)CC2)cc(OC)c1OC	0.5	106.0	130.0*	-1.0	109.0	3.0	105.0
Cc1ccc(-n2nc(C)c3c(C)c(CCC(=O)Nc4ccc(CN5CCCC5)cc4)c(C)nc32)cc1	15.9	191.0*	108.0	34.0	177.0	30.0	106.0
CC1C(C)C(O)(c2ccccc2)CCN1C (stereo not given)	30.3	100.0	130.0*	9.0	117.0	14.0	97.0
O=[N+]([O-])c1ccc(N2CCCCC2)cc1NCCOc1ccccc1	26.8	101.0	97.0	-1.0	.	.	.
O=C(/C=C/c1ccco1)Nc1ccc(-c2nc3ccccc3[nH]2)cc1	3.5	47.0*[inhibitor]	35.0*[inhibitor]	-5.0	76.0	-18.0	79.0
Cc1ccc(C(=O)OCC(=O)NC2CCS(=O)(=O)C2)c(C)c1 (stereo not given)	13.2	.	.	.	.	.	.
CS(=O)(=O)Cc1ccc(C(=O)N2CCN(C(=O)c3cccs3)CC2)cc1	-10.8	.	.	.	.	.	.
Cc1ccc(C)c2[nH]c(=O)c(CN(CCN3CCCC3)C(=O)Nc3cccc(Cl)c3)cc12	1.5	153.0*	110.0	41.0*	154.0	35.0	103.0
COC(=O)CSc1nnc(COc2cccc3ccccc23)o1	20.5	117.0	116.0	28.0*	105.0	4.0	108.0
Cn1cc(Br)c(C(=O)NNC(=O)Nc2ccccc2C(F)(F)F)n1	40.6	106.0	111.0	-1.0	.	.	.
Cc1ccc(OCC(=O)N/N=C/c2cn(Cc3ccccc3)c3ccccc23)cc1	2.7	102.0	143.0*	0.0	94.0	-9.0	105.0
Cc1ccccc1NC(=O)CSCCN1C(=O)c2ccccc2C1=O	10.6	97.0	74.0*[inhibitor]	-1.0	98.0	0.0	99.0
Cc1nc2ccc(Cl)cc2c(-c2ccccc2)c1CC(=O)O	1.7	97.0	98.0	-2.0	.	.	.
